According to ChEMBL document CHEMBL6177922, “Antibacterial activity of the structurally novel C-2 amine-substituted analogues based on quinoxaline” (RSC Med Chem, 2025):
Values after ≈ are worked out from the molar mass of the structure shown. Active and inactive are the calls of the source. The calls are words filed in the database; no cut-off is given here.

Key:
Enterococcus = assay: Antibacterial activity against vancomycin-resistant Enterococcus assessed as reduction in bacterial growth by broth microdilution method; format: functional
How it was run: (§1)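 Twofold serial dilution (microdilution) MIC in lysogeny broth (LB) medium against drug-resistant strains: MRSA USA300, vancomycin-resistant Enterococci, Klebsiella pneumoniae.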

MCF7 = assay: Cytotoxicity against human MCF7 cells assessed as inhibition of cell growth incubated for 24 hrs by MTT assay; format: functional, cell-based; details: MCF7, 24 h
How it was run: (§2)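 MTT assay with 24 h exposure of cells to the samples. IC50 is the concentration giving 50% growth inhibition, reported as mean ± S.D. of three independent experiments.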

Klebsiella pneumoniae = assay: Antibacterial activity against drug-resistant Klebsiella pneumoniae assessed as reduction in bacterial growth by broth microdilution method; format: functional; how it was run: as §1
[1] = Cytotoxicity against human HK-2 cells assessed as inhibition of cell growth incubated for 24 hrs by MTT assay; format: toxicity, cell-based; how it was run: as §2
Bacillus subtilis = assay: Antibacterial activity against drug sensitive Bacillus subtilis 168 assessed as reduction in bacterial growth by broth microdilution method; format: functional
How it was run: (§3)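 MICs were determined by standard twofold serial broth microdilution in lysogeny broth (LB) medium.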

Staphylococcus aureus [2] = assay: Antibacterial activity against drug sensitive Staphylococcus aureus RN4220 assessed as reduction in bacterial growth by broth microdilution method; format: functional; how it was run: as §3
Escherichia coli = assay: Antibacterial activity against drug sensitive Escherichia coli DH5alpha assessed as reduction in bacterial growth by broth microdilution method; format: functional; how it was run: as §3
[3] = Cytotoxicity against human HEK293 cells assessed as inhibition of cell growth incubated for 24 hrs by MTT assay; format: toxicity, cell-based; how it was run: as §2
Pseudomonas aeruginosa = assay: Antibacterial activity against drug sensitive Pseudomonas aeruginosa PAO1 assessed as reduction in bacterial growth by broth microdilution method; format: functional; how it was run: as §3
Staphylococcus aureus [4] = assay: Antibacterial activity against methicillin-resistant Staphylococcus aureus USA300 assessed as reduction in bacterial growth by broth microdilution method; format: functional; how it was run: as §1
Staphylococcus aureus [5] = assay: Antibacterial activity against methicillin-resistant Staphylococcus aureus infected in Kunming mouse corneal infection model assessed as reduction in viable bacterial count at 6 mg/ml, TOP administered 3 times daily for 1 week; format: functional, organism-based; details: time 1.0 weeks
How it was run: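 Corneal infection model: male and female Kunming mice (~20 g) immunosuppressed with daily i.p. cyclophosphamide for 3 days. Anesthetized with i.p. avertin (400 mg kg-1), corneas abraded and given 20 μL MRSA (6 × 10^7 CFU mL-1). From 24 h post-infection, treated by topical smear three times daily for one week. Controls: 5% glucose and 5% vancomycin. Six mice per group. Corneal viable counts measured.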

Staphylococcus aureus [6] = assay: Bactericidal activity against methicillin-resistant Staphylococcus aureus assessed as inhibition of bacterial growth at 2 times MIC incubated for 24 hrs by time kill assay; format: functional, organism-based
How it was run: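 Time-kill: MRSA grown 24 h at 37 °C, adjusted to ~2 × 10^6 CFU mL-1, exposed at 2× or 3× MIC with shaking at 37 °C. Aliquots taken at 0.5–13 h, serially diluted 10-fold in PBS, plated on Mueller–Hinton agar, counted after 24 h at 37 °C. Duplicate.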

SMILES	MIC (Enterococcus) [µg/mL]	IC50 (MCF7) [µg/mL]	MIC (Klebsiella pneumoniae) [µg/mL]	IC50 at 24 h [1] [µg/mL]	MIC (Bacillus subtilis) [µg/mL]	MIC (Staphylococcus aureus [2]) [µg/mL]	MIC (Escherichia coli) [µg/mL]	IC50 at 24 h [3] [µg/mL]	MIC (Pseudomonas aeruginosa) [µg/mL]	MIC (Staphylococcus aureus [4]) [µg/mL]	Activity (Staphylococcus aureus [5])	Activity (Staphylococcus aureus [6])
COc1cccc(CCNc2nc3ccccc3nc2N)c1	128 (≈ 435 µM)	74.7 (≈ 254 µM)	64 (≈ 217 µM)	142 (≈ 483 µM)	32 (≈ 109 µM)	8 (≈ 27.2 µM)	16 (≈ 54.4 µM)	130 (≈ 443 µM)	64 (≈ 217 µM)	16 (≈ 54.4 µM)		
CCNc1nc2ccccc2nc1N	128 (≈ 680 µM)		> 128		128 (≈ 680 µM)	128 (≈ 680 µM)	> 128		128 (≈ 680 µM)	> 128		
Nc1nc2ccccc2nc1NCCc1ccccc1F	128 (≈ 453 µM)		> 128		128 (≈ 453 µM)	64 (≈ 227 µM)	128 (≈ 453 µM)		128 (≈ 453 µM)	128 (≈ 453 µM)		
Nc1nc2ccccc2nc1NCCC1=CCCCC1	> 128		> 128		128 (≈ 477 µM)	64 (≈ 238 µM)	> 128		> 128	> 128		
Cc1ccc(CCNc2nc3ccccc3nc2N)cc1	> 128	70.9 (≈ 255 µM)	64 (≈ 230 µM)	150 (≈ 538 µM)	32 (≈ 115 µM)	16 (≈ 57.5 µM)	32 (≈ 115 µM)	136 (≈ 487 µM)	64 (≈ 230 µM)	32 (≈ 115 µM)		
COc1ccc(CCNc2nc3ccccc3nc2N)cc1	> 128	71.5 (≈ 243 µM)	64 (≈ 217 µM)	139 (≈ 471 µM)	16 (≈ 54.4 µM)	16 (≈ 54.4 µM)	32 (≈ 109 µM)	129 (≈ 437 µM)	128 (≈ 435 µM)	16 (≈ 54.4 µM)		
Nc1nc2ccccc2nc1NCCC1CCCCC1	> 128		> 128		> 128	128 (≈ 473 µM)	> 128		128 (≈ 473 µM)	128 (≈ 473 µM)		
CN[C@H](CC(C)C)C(=O)N[C@H]1C(=O)N[C@@H](CC(N)=O)C(=O)N[C@H]2C(=O)N[C@H]3C(=O)N[C@H](C(=O)N[C@H](C(=O)O)c4cc(O)cc(O)c4-c4cc3ccc4O)[C@H](O)c3ccc(c(Cl)c3)Oc3cc2cc(c3O[C@@H]2O[C@H](CO)[C@@H](O)[C@H](O)[C@H]2O[C@H]2C[C@](C)(N)[C@H](O)[C@H](C)O2)Oc2ccc(cc2Cl)[C@H]1O											Active	
Nc1nc2ccccc2nc1NCCc1ccc(Br)cc1	> 128		> 128		64 (≈ 186 µM)	64 (≈ 186 µM)	128 (≈ 373 µM)		128 (≈ 373 µM)	> 128		
Nc1nc2ccccc2nc1NCc1ccc2ccccc2c1	> 128	69.7 (≈ 232 µM)	> 128	147 (≈ 488 µM)	32 (≈ 107 µM)	32 (≈ 107 µM)	64 (≈ 213 µM)	131 (≈ 435 µM)	> 128	64 (≈ 213 µM)		
Nc1nc2ccccc2nc1NCCc1ccccc1Br	128 (≈ 373 µM)		64 (≈ 186 µM)		64 (≈ 186 µM)	128 (≈ 373 µM)	> 128		128 (≈ 373 µM)	128 (≈ 373 µM)		
Nc1nc2ccccc2nc1NCCCc1ccccc1	128 (≈ 460 µM)	68.7 (≈ 247 µM)	128 (≈ 460 µM)	141 (≈ 506 µM)	64 (≈ 230 µM)	32 (≈ 115 µM)	128 (≈ 460 µM)	126 (≈ 451 µM)	> 128	128 (≈ 460 µM)		
Nc1nc2ccccc2nc1NCCc1ccc(Cl)c(Cl)c1	> 128		> 128		> 128	> 128	> 128		> 128	> 128		
CNc1nc2ccccc2nc1N	> 128		> 128		64 (≈ 367 µM)	128 (≈ 735 µM)	128 (≈ 735 µM)		128 (≈ 735 µM)	> 128		
NC[C@H]1O[C@H](O[C@H]2[C@H](O)[C@@H](O[C@H]3O[C@H](CO)[C@@H](O)[C@H](N)[C@H]3O)[C@H](N)C[C@@H]2N)[C@H](O)[C@@H](O)[C@@H]1O [KANAMYCIN]	8 (≈ 16.5 µM)		4 (≈ 8.26 µM)		0.5 (≈ 1.03 µM)	1 (≈ 2.06 µM)	1 (≈ 2.06 µM)		4 (≈ 8.26 µM)	1 (≈ 2.06 µM)		
Nc1nc2ccccc2nc1NCCc1ccc(F)cc1	128 (≈ 453 µM)		128 (≈ 453 µM)		64 (≈ 227 µM)	64 (≈ 227 µM)	128 (≈ 453 µM)		> 128	> 128		
Nc1nc2ccccc2nc1NCCc1ccccc1	> 128	72.3 (≈ 274 µM)	> 128	130 (≈ 493 µM)	64 (≈ 242 µM)	32 (≈ 121 µM)	128 (≈ 484 µM)	123 (≈ 467 µM)	128 (≈ 484 µM)	> 128		
CCn1cc(C(=O)O)c(=O)c2cc(F)c(N3CCNCC3)cc21												Active
O=c1[nH]cc(F)c(=O)[nH]1 [FLUOROURACIL]		0.85 (≈ 6.53 µM)										
